This is an account of results in PMC11365375 (Acta Pharmaceutica Sinica. B, 2024).

Assay [1] has as its system H460^R231Q cells. Kind of assay: Cell proliferation assay. The note with it: Homo sapiens, 72 h, read-out: H460^R231Q (IC50, μmol/L). The format is cell-based, human. The procedure, abridged: (§1)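 Human NCI-H460 NSCLC cells engineered to express wild-type or R231Q DOT1L (aa 1–416) were grown in RPMI 1640 with 10% FBS. Cells were seeded in 96-well plates and exposed to a range of test compound concentrations for 72 h at 37 °C, 5% CO₂. Growth was read by CCK-8 on a plate reader, and IC50 values were derived from the dose–response.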

Assay [2] deals with H460^WT cells. The assay can be described thus: Cell proliferation assay. The format is cell-based. To be noted: Homo sapiens, 72 h, read-out: H460^WT (IC50, μmol/L). The procedure, abridged: as §1
Assay [3] relates to DOT1L^R231Q mediated H3K79me2 level in H460^R231Q cells. The assay can be described thus: Quantitative Western blot analysis of H3K79me2 level in H460^R231Q cells. In kind it is cell-based, human. To be noted: H460^R231Q cells, Fig. 7. The method, boiled down: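 H460^R231Q cells were treated with test compound, and histones were extracted with a total histone extraction kit; protein was quantified by BCA. Extracts were resolved on 8–15% SDS-PAGE, transferred to PVDF and probed for H3K79me2 and histone H3, with ECL/X-ray film detection. Band densities were quantified, and H3K79me2 was normalised to H3. The dimethylation index was the compound value divided by the SGC0946 (positive control) value.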
For orientation: A western blot detects proteins with antibodies after separation by electrophoresis.

In assay [4] the target is DOT1L^WT (Homo sapiens, UniProt Q8TEK3). The assay can be described thus: DOT1L^WT methyltransferase assay. The format is biochemical. The procedure, abridged:
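Commercial wild-type DOT1L was preincubated with test compound, 1% DMSO vehicle or SGC0946 positive control for 15 min at 25 °C. Nucleosomes plus SAM were added for 60 min, then detection buffer for 10 min, then anti-SAH-Lumi4-Tb and SAH-d2 for 60 min, all at 25 °C. The TR-FRET 665/620 nm ratio was read. % inhibition was scaled between vehicle and positive control; dose–response in duplicate, fitted for IC50.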

Assay [5] has as its system H3K27me3, H3K9me2, H3K4me1 and H3K36me2 levels. The assay can be described thus: WB analysis of common histone H3 modifications in H460^R231Q cells. The format is cell-based, human. The note with it: Fig. 7. The method, boiled down:
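H460^R231Q cells were treated with test compound alongside an SGC0946 positive control. Histone extracts (or RIPA lysates with protease/phosphatase inhibitors) were quantified by BCA, separated on 8–15% SDS-PAGE and blotted to PVDF. Blots were probed for H3K27me3, H3K9me2, H3K4me1 and H3K36me2 and detected by ECL on X-ray film. Membranes were stripped and reprobed for proteins of similar size.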

Assay [6] relates to H460^R231Q. The note with it: R231Q group, in vivo; cited from earlier work.
The subject of assay [7] is H460^WT. To be noted: WT group, in vivo; cited from earlier work.

Chain of DOT1L^WT (Q8TEK3 whole entry): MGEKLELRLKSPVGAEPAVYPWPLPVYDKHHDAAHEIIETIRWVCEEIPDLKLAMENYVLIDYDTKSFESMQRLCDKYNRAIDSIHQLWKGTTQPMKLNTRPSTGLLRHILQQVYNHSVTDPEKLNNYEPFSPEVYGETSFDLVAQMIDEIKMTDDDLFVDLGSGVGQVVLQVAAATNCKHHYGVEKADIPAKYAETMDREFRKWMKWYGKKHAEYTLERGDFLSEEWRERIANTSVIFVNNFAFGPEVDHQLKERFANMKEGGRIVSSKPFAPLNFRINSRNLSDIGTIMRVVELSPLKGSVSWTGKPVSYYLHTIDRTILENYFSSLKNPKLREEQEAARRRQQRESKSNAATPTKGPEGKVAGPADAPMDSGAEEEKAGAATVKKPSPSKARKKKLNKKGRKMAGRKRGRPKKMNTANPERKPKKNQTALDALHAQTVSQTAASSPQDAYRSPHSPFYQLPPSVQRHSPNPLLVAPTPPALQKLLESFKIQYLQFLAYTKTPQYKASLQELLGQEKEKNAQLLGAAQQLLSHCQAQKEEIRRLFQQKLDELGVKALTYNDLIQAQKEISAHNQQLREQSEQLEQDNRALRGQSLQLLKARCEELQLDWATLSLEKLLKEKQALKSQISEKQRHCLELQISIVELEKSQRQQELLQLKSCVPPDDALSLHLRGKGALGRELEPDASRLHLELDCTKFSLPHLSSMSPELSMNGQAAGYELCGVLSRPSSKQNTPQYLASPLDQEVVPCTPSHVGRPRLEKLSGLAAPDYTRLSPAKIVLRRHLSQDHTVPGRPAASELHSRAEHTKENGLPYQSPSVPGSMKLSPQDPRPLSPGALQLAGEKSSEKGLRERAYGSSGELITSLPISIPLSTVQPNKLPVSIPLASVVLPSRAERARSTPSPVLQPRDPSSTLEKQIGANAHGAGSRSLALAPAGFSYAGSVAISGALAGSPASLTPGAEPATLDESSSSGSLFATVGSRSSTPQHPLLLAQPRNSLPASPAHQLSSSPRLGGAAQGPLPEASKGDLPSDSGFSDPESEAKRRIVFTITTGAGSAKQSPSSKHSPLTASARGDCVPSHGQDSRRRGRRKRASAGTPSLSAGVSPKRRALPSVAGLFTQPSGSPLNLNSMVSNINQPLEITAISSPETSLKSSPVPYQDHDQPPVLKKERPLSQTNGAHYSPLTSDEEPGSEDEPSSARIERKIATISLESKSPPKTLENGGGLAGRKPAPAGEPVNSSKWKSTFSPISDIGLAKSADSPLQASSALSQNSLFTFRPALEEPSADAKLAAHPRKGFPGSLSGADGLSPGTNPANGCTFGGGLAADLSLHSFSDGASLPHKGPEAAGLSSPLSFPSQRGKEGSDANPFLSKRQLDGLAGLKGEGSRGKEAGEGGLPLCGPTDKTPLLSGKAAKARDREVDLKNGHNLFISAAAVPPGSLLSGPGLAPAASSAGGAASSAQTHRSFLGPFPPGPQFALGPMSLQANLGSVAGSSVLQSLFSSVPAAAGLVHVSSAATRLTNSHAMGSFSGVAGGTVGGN

Take `CC(C)N(CCCNC(=O)Nc1ccc(C(C)(C)C)cc1)C[C@H]1O[C@@H](n2cc(Br)c3c(N)ncnc32)[C@H](O)[C@@H]1O` [SGC0946]: the IC50 came to 38 ± 5.24 µmol/L in assay [1], 9.18 ± 0.11 µmol/L in assay [2] and 18.4 nM in assay [4]. Besides, the “H3K79me2 level (WB of common histone H3 modifications)” value in assay [3] is listed as “decrease”. In addition, the “H3K27me3, H3K9me2, H3K4me1 and H3K36me2 levels” value in assay [5] is on record as “remained relatively unchanged”. In addition, the figures for the TGI in assay [6] and in assay [7] were 26.5% and 44.4%, respectively.
